Reference: ChEMBL document CHEMBL1134010, “Syntheses and antifungal activities of novel 3-amido bearing pseudomycin analogues” (Bioorg Med Chem Lett, 2001)
In brackets after ≈: the same amount, converted by molar mass. Positions of bridges follow the written chain, without caps; N, C: chain ends. Non-standard residues stand in square brackets, D forms with d. Residues, ends and D or L forms follow the SMILES beside them. *: point of attachment. Tetradecanoyl(3R-OH) = CCCCCCCCCCC[C@@H](O)CC(=O)*; Asp(3S-OH) = N[C@H](C(=O)O)[C@H](O)C(=O)O; Thr(4-Cl) = N[C@H](C(=O)O)[C@H](O)CCl; aThr = C[C@H](O)[C@H](N)C(=O)O; dDab = NCC[C@@H](N)C(=O)O; NHCH2CH2NMe2 = CN(C)CCN*; Dab = NCC[C@H](N)C(=O)O; Dhb = C/C=C(\N)C(=O)O; NHcPr = C1CC1N*

How the values were obtained:
[1] = system: Aspergillus fumigatus; assay: In vitro minimum inhibitory concentration (MIC) against Aspergillus fumigatus.; assay type: functional
How it was run: (§1)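 Tested against Candida albicans, Cryptococcus neoformans and Aspergillus fumigatus, with PSB as positive control. MIC is taken as the lowest drug concentration giving 90–100% inhibition of visible growth relative to drug-free controls.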

[2] = system: Candida albicans; assay: In vivo efficacy against murine Candidiasis dosed four times by intraperitoneal administration post-infection using Reed and Muench method.; assay type: functional; conditions: ip
How it was run: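 Systemic candidiasis in mice, with PSB and amphotericin B as positive controls. Analogues were given at 20, 10 and 5 mg/kg, four doses at 0, 4, 24 and 48 post-infection. ED50 is the dose giving 50% survival relative to untreated infected animals, calculated by the Reed and Muench method.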

[3] = system: Mus musculus; assay: Compound was dosed four times to outbred, male ICR mice and signs of irritation (erythema, swelling, discoloration, necrosis and tail loss) were observed in tail irritation test; Yes; assay type: ADME, organism-based; conditions: in vivo
[4] = system: Candida albicans; assay: In vitro minimum inhibitory concentration (MIC) against Candida albicans.; assay type: functional; how it was run: as §1
[5] = system: Cryptococcus neoformans; assay: In vitro minimum inhibitory concentration (MIC) against Cryptococcus neoformans.; assay type: functional; how it was run: as §1
[6] = system: Mus musculus; assay: Toxicity at a dose of 75 mg/kg in mice; Death; conditions: in vivo
[7] = system: Mus musculus; assay: In vivo efficacy against murine systemic Cryptococosis by intraperitoneal administration; assay type: functional; conditions: ip
How it was run: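 Murine systemic cryptococcosis, ip dosing BID ×4 at 5.0, 1.25, 0.312 and 0.078 mg/kg. ED50 is the dose giving 50% survival relative to untreated infected animals.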

[8] = system: Mus musculus; assay: Toxicity at a dose of 125 mg/kg in mice; Death; conditions: in vivo
[9] = system: Mus musculus; assay: Toxicity at a dose of 100 mg/kg in mice; Death; conditions: in vivo
[10] = system: Mus musculus; assay: Survival extension of the mice against Aspergillosis infection at a dose of 1 mg/kg; assay type: functional
How it was run: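 Murine systemic aspergillosis model, ip. The analogue was given BID at 50, 10 and 1 mg/kg, and survival extension of infected animals was recorded.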

[11] = system: Rattus norvegicus; assay: Toxicity at a dose of 50 mg/kg in rats; Death; assay type: organism-based; set-up: dose 50 mg/kg; conditions: in vivo
[12] = system: Mus musculus; assay: Survival extension of the mice against Aspergillosis infection at a dose of 20 mg/kg; assay type: functional
[13] = system: Mus musculus; assay: In vivo efficacy against murine Candidiasis dosed four times by intraperitoneal administration post-infection using Reed and Muench method; Toxic; assay type: functional, organism-based

| SMILES | MIC [1] | ED50 [2] | Tail vein toxicity [3] | MIC [4] | MIC [5] | Toxicity [6] | ED50 [7] | Toxicity [8] | Toxicity [9] | Survival extension [10] | Toxicity [11] | Survival extension [12] | ED50 [13] |
| --- | --- | --- | --- | --- | --- | --- | --- | --- | --- | --- | --- | --- | --- |
| C/C=C1\NC(=O)[C@H]([C@H](C)O)NC(=O)[C@H](CCN)NC(=O)[C@H](CCCCN)NC(=O)[C@H](CC(=O)NCCCN(CC)CC)NC(=O)[C@@H](CCN)NC(=O)[C@@H](NC(=O)C[C@H](O)CCCCCCCCCCC)COC(=O)[C@H]([C@H](O)CCl)NC(=O)[C@H]([C@H](O)C(=O)O)NC1=O | > 20 µg/mL | < 4 mg/kg | Active | 20 µg/mL (≈ 15.2 µM) | < 0.01 µg/mL |  |  |  |  |  |  |  |  |
| C/C=C1\NC(=O)[C@H]([C@H](C)O)NC(=O)[C@H](CCN)NC(=O)[C@H](CCCCN)NC(=O)[C@H](CC(=O)NCCN)NC(=O)[C@@H](CCN)NC(=O)[C@@H](NC(=O)C[C@H](O)CCCCCCCCCCC)COC(=O)[C@H]([C@H](O)CCl)NC(=O)[C@H]([C@H](O)C(=O)O)NC1=O | 5 µg/mL (≈ 4 µM) | < 5 mg/kg | Active | 10 µg/mL (≈ 8 µM) | < 0.01 µg/mL |  |  |  |  |  |  |  |  |
| C/C=C1\NC(=O)[C@H]([C@H](C)O)NC(=O)[C@H](CCN)NC(=O)[C@H](CCCCN)NC(=O)[C@H](CC(=O)NCCN(C)C)NC(=O)[C@@H](CCN)NC(=O)[C@@H](NC(=O)C[C@H](O)CCCCCCCCCCC)COC(=O)[C@H]([C@H](O)CCl)NC(=O)[C@H]([C@H](O)C(=O)O)NC1=O ({Tetradecanoyl(3R-OH)}-S[dDab]D(NHCH2CH2NMe2)K[Dab][aThr][Dhb][Asp(3S-OH)][Thr(4-Cl)]; ester 1-C) | 5 µg/mL (≈ 3.91 µM) | < 5 mg/kg |  | 0.156 µg/mL (≈ 0.122 µM) | < 0.01 µg/mL | Death | 2.5 mg/kg | Death | Death | 23% |  |  |  |
| C/C=C1\NC(=O)[C@H]([C@H](C)O)NC(=O)[C@H](CCN)NC(=O)[C@H](CCCCN)NC(=O)[C@H](CC(N)=O)NC(=O)[C@@H](CCN)NC(=O)[C@@H](NC(=O)C[C@H](O)CCCCCCCCCCC)COC(=O)[C@H]([C@H](O)CCl)NC(=O)[C@H]([C@H](O)C(=O)O)NC1=O ({Tetradecanoyl(3R-OH)}-S[dDab]NK[Dab][aThr][Dhb][Asp(3S-OH)][Thr(4-Cl)]; ester 1-C) | 10 µg/mL (≈ 8.29 µM) | < 0.8 mg/kg | Active | 2.5 µg/mL (≈ 2.07 µM) | < 0.01 µg/mL |  |  |  |  |  |  |  |  |
| C/C=C1\NC(=O)[C@H]([C@H](C)O)NC(=O)[C@H](CCN)NC(=O)[C@H](CCCCN)NC(=O)[C@H](CC(=O)O)NC(=O)[C@@H](CCN)NC(=O)[C@@H](NC(=O)C[C@H](O)CCCCCCCCCCC)COC(=O)[C@H]([C@H](O)CCl)NC(=O)[C@H]([C@H](O)C(=O)O)NC1=O [PSEUDOMYCIN B] ({Tetradecanoyl(3R-OH)}-S[dDab]DK[Dab][aThr][Dhb][Asp(3S-OH)][Thr(4-Cl)]; ester 1-C) | > 20 µg/mL |  |  | 0.625 µg/mL (≈ 0.517 µM) | 0.01 µg/mL (≈ 0.00828 µM) | Death | 1.8 mg/kg | Death | Death |  | Death | 46% |  |
| C/C=C1\NC(=O)[C@H]([C@H](C)O)NC(=O)[C@H](CCN)NC(=O)[C@H](CCCCN)NC(=O)[C@H](CC(=O)NC2CC2)NC(=O)[C@@H](CCN)NC(=O)[C@@H](NC(=O)C[C@H](O)CCCCCCCCCCC)COC(=O)[C@H]([C@H](O)CCl)NC(=O)[C@H]([C@H](O)C(=O)O)NC1=O ({Tetradecanoyl(3R-OH)}-S[dDab]D(NHcPr)K[Dab][aThr][Dhb][Asp(3S-OH)][Thr(4-Cl)]; ester 1-C) | 20 µg/mL (≈ 16 µM) | < 5 mg/kg |  | 0.156 µg/mL (≈ 0.125 µM) | < 0.01 µg/mL |  | 2.9 mg/kg | Death | Death | 29% |  |  |  |
| C/C=C1\NC(=O)[C@H]([C@@H](C)O)NC(=O)[C@H](CCN)NC(=O)[C@H](CCCCN)NC(=O)[C@H](CC(=O)N[C@@H](CCCCN)C(=O)OC)NC(=O)[C@@H](CCN)NC(=O)[C@@H](NC(=O)C[C@H](O)CCCCCCCCCCC)COC(=O)[C@H]([C@H](O)CCl)NC(=O)[C@H]([C@H](O)C(=O)O)NC1=O | > 20 µg/mL | < 5 mg/kg |  | 1.25 µg/mL (≈ 0.926 µM) | < 0.01 µg/mL |  |  | Death | Death |  |  |  |  |
| C/C=C1\NC(=O)[C@H]([C@H](C)O)NC(=O)[C@H](CCN)NC(=O)[C@H](CCCCN)NC(=O)[C@H](CC(=O)NCCCCCCC)NC(=O)[C@@H](CCN)NC(=O)[C@@H](NC(=O)C[C@H](O)CCCCCCCCCCC)COC(=O)[C@H]([C@H](O)CCl)NC(=O)[C@H]([C@H](O)C(=O)O)NC1=O | > 20 µg/mL |  |  | 20 µg/mL (≈ 15.3 µM) | 0.312 µg/mL (≈ 0.239 µM) |  |  |  |  |  |  |  | Toxic |
